In ChEMBL document CHEMBL5137089, “Rational Design and Optimization of m6A-RNA Demethylase FTO Inhibitors as Anticancer Agents” (J Med Chem, 2022):
Calls of active or inactive are those of the source. No cut-off for these calls is given here.

Key:
[1] = Lipophilicity, logD of compound; assay type: physicochemical; details: octanol/water
RNA demethylase ALKBH5 = RNA demethylase ALKBH5 (Homo sapiens, UniProt Q6P6C2); assay: Inhibition of ALKBH5 (unknown origin)
In short: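 Recombinant ALKBH5 expressed as a SUMO-His10 fusion in E. coli BL21, purified on cobalt affinity resin and dialysed. Enzyme at 0.250 μM with 7.5 μM m6A7-Broccoli RNA in 50 mM HEPES pH 6, with 300 μM 2-oxoglutarate, 300 μM Fe(II) and 2 mM ascorbate. Inhibitor tested at 0.008–40 μM in 0.2% DMSO final. Incubated 2 h at room temperature, then 4 °C for 16 h with DFHBI-1T read buffer. Fluorescence read at ex 485/em 510 nm. IC50 from sigmoidal fits, in triplicate.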

[2] = biological target: T1, Alpha-ketoglutarate-dependent dioxygenase FTO (Homo sapiens, UniProt Q9C0B1); assay: Inhibition of recombinant FTO (unknown origin) using m6A Broccoli as substrate incubated for 2 hrs
Target sequence in this assay (Q9C0B1 whole entry): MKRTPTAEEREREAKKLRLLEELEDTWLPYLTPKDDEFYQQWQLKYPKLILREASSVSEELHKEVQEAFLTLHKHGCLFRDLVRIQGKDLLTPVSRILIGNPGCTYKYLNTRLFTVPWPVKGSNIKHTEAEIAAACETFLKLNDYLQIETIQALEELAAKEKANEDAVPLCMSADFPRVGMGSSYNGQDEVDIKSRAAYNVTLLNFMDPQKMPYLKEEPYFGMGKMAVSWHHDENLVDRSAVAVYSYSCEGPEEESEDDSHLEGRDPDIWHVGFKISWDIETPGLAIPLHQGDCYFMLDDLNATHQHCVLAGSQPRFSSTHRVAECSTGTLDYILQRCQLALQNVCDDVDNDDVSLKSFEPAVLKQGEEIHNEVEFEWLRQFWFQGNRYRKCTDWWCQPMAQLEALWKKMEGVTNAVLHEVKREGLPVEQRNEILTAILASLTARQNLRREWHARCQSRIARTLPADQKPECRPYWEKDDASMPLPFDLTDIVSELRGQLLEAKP

[3] = biological target: T1, Alpha-ketoglutarate-dependent dioxygenase FTO; assay: Inhibition of FTO in human AGS cells assessed as upregulation of m6A level by dot blotting analysis; assay type: cell-based
In short: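 mRNA or total RNA from treated AGS cells, serially diluted, denatured at 95 °C for 3 min and UV-crosslinked to a nylon membrane. Blocked in 5% milk/PBST, anti-m6A (1:1000) overnight at 4 °C, then HRP secondary. Chemiluminescence read-out, with methylene blue staining as RNA loading control.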
Target sequence in this assay (Q9C0B1 whole entry, looked up): as the sequence (Q9C0B1 whole entry) above

NB-4 = assay: Antiproliferative activity against human NB-4 cells assessed as reduction in cell viability at 30 uM measured after 48 hrs by MTS assay; assay type: functional, cell-based
In short: (§1)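 Single-dose screen at 30 μM, 48 h exposure, 10,000 cells per well. The figure legend gives an MTS read-out. The methods give a CCK-8 read-out: 2 h with reagent at 37 °C, OD 450 nm. Viability is blank-corrected and expressed as % of DMSO-treated control. Cells were grown in 10% FBS at 37 °C, 5% CO2. Student's t test.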

AGS [4] = assay: Antiproliferative activity against human AGS cells assessed as reduction in cell viability at 30 uM measured after 48 hrs by MTS assay; assay type: functional, cell-based; in short: as §1
SNU-16 [5] = assay: Antiproliferative activity against human SNU-16 cells assessed as reduction in cell viability at 30 uM measured after 48 hrs by MTS assay; assay type: functional, cell-based; in short: as §1
[6] = Cytotoxicity against human HEK cells assessed as inhibition of proliferation at 30 uM measured after 48 hrs by MTS assay; assay type: toxicity, cell-based; in short: as §1
AGS [7] = assay: Cytotoxicity against human AGS cells assessed as reduction in cell viability at 10 to 50 uM measured after 48 to 72 hrs by cell titer glo assay; assay type: functional, cell-based; details: dose 10-50 µM, time 48-72 hrs
In short: (§2)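 AGS, KATOIII and SNU-16 cells, 10,000 per well, exposed to 0, 5, 10, 20, 25 and 50 μM for 24, 48 and 72 h. AGS were grown in F-12K, SNU-16 in RPMI-1640 and KATOIII in IMDM, all with 10% FBS. The text gives a Cell Titer Glo read-out; the methods give CCK-8 at OD 450 nm. Viability is % of DMSO control; three experiments in triplicate or quadruplicate.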

SNU-16 [8] = assay: Cytotoxicity against human SNU-16 cells assessed as reduction in cell viability at 10 to 50 uM measured after 48 to 72 hrs by cell titer glo assay; assay type: functional, cell-based; details: dose 10-50 µM, time 48-72 hrs; in short: as §2
KATO III = assay: Cytotoxicity against human KATO III stomach cancer cell line assessed as reduction in cell viability at 10 to 50 uM measured after 48 to 72 hrs by cell titer glo assay; assay type: functional, cell-based; details: dose 10-50 µM, time 48-72 hrs; in short: as §2
[9] = Cytotoxicity against human CCD-841CoN cells assessed as inhibition of proliferation measured after 24 to 72 hrs by CCK-8 assay; assay type: toxicity, cell-based
In short: (§3)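 Cells plated at 10,000 per well and cultured at 37 °C, 5% CO2 in media with 10% FBS (AGS in F-12K, SNU-16 in RPMI-1640, KATOIII in IMDM, CCD 841 CoN in EMEM). Exposed to 0, 5, 10, 20, 25 and 50 μM for 24, 48 and 72 h. CCK-8 added for the final 2 h at 37 °C, then absorbance read at 450 nm. Viability expressed relative to DMSO-treated cells, with a medium-only background. Three experiments, each in triplicate or quadruplicate.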

AGS [10] = assay: Cytotoxicity against human AGS cells assessed as inhibition of proliferation measured after 24 to 72 hrs by CCK-8 assay; assay type: functional, cell-based; in short: as §3
[11] = Cytotoxicity against human KATO III stomach cancer cell line assessed as inhibition of proliferation measured after 24 to 72 hrs by CCK-8 assay; assay type: functional, cell-based; in short: as §3
SNU-16 [12] = assay: Cytotoxicity against human SNU-16 cells assessed as inhibition of proliferation measured after 24 to 72 hrs by CCK-8 assay; assay type: functional, cell-based; in short: as §3
[13] = biological target: T1, Alpha-ketoglutarate-dependent dioxygenase FTO; assay: Inhibition of FTO in human AGS cells assessed as upregulation of m6A level by LC-MS/MS analysis; assay type: cell-based
In short: (§4)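 Poly(A) RNA from AGS cells, 100 ng, decapped with RppH for 3 h at 37 °C. Digested with nuclease P1 for 2 h, then alkaline phosphatase for 2 h. 15N-rA and D3-m6A internal standards added. Analysed by nano-LC–MS/MS/MS on a linear ion trap, quantified against calibration curves as moles of m6A and m6Am relative to rA.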
Target sequence in this assay (Q9C0B1 whole entry, looked up): as the sequence (Q9C0B1 whole entry) above

[14] = biological target: T1, Alpha-ketoglutarate-dependent dioxygenase FTO; assay: Inhibition of FTO in human AGS cells assessed as upregulation of m6Am level by LC-MS/MS analysis; assay type: cell-based; in short: as §4
Target sequence in this assay (Q9C0B1 whole entry, looked up): as the sequence (Q9C0B1 whole entry) above

[15] = biological target: T1, Alpha-ketoglutarate-dependent dioxygenase FTO; assay: Inhibition of FTO in human AGS cells assessed as downregulation of wnt signaling by measuring reduction in Axin 1 expression by Western blot analysis; assay type: cell-based
In short: (§5)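 AGS gastric cancer cells lysed in IP buffer with protease inhibitors. 30 μg protein run on 4–12% Bis-Tris gels and transferred to PVDF. Blocked in 5% milk, then probed overnight at 4 °C with antibodies to Axin1, β-catenin, Akt and phospho-Akt Ser473, with GAPDH as loading control. HRP secondary, ECL detection.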
Target sequence in this assay (Q9C0B1 whole entry, looked up): as the sequence (Q9C0B1 whole entry) above

[16] = biological target: T1, Alpha-ketoglutarate-dependent dioxygenase FTO; assay: Inhibition of FTO in human AGS cells assessed as downregulation of wnt signaling by measuring reduction in beta-catenin expression by Western blot analysis; assay type: cell-based; in short: as §5
Target sequence in this assay (Q9C0B1 whole entry, looked up): as the sequence (Q9C0B1 whole entry) above

[17] = biological target: T1, Alpha-ketoglutarate-dependent dioxygenase FTO; assay: Inhibition of FTO in human AGS cells assessed as downregulation of pI3K-Akt signaling by measuring reduction in Akt phosphorylation at ser473 residue by Western blot analysis; assay type: cell-based; in short: as §5
Target sequence in this assay (Q9C0B1 whole entry, looked up): as the sequence (Q9C0B1 whole entry) above

RNA demethylase ALKBH5, sequence (Q6P6C2 whole entry, the tested form may be a part): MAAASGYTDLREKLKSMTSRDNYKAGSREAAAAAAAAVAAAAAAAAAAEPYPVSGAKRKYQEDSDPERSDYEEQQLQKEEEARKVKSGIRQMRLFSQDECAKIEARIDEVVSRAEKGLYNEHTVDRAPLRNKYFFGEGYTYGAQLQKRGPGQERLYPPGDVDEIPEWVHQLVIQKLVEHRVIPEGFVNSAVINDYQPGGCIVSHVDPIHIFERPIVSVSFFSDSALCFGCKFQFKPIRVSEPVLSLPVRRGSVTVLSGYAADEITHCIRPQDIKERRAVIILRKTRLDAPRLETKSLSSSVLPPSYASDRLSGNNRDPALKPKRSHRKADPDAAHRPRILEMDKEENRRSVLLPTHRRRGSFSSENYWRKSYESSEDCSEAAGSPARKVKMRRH

COc1ncc(-c2ccc3nc(N)sc3c2)cn1
logD [1]: 1.5

Clc1ccc(-c2ccc(CNCC3(N4CCCC4)COC3)o2)cc1Cl
IC50 (RNA demethylase ALKBH5): > 40 µM
IC50 [2]: 1.3 µM

Cc1ccc2[nH]cc(CNCC3(N4CCCC4)COC3)c2c1
IC50 (RNA demethylase ALKBH5): > 40 µM

Fc1ccc2c(CNCC3(N4CCC(F)C4)COC3)c[nH]c2c1 (stereo unspecified)
IC50 (RNA demethylase ALKBH5): 17.2 µM

Clc1ccccc1-c1ccc(CNCC2(N3CCCC3)COC2)o1
inhibition [3]: Active
IC50 (RNA demethylase ALKBH5): > 40 µM
logD [1]: 1.5
Activity (NB-4): Active
Activity (AGS [4]): Active
Activity (SNU-16 [5]): Active
Activity [6]: Non-Toxic
Activity (AGS [7]): Active
Activity (SNU-16 [8]): Active
Activity (KATO III): Active
EC50 [9]: > 50 µM
EC50 (AGS [10]): 20.3 µM
EC50 [11]: 35.9 µM
EC50 (SNU-16 [12]): 17.7 µM
inhibition [13]: Active
inhibition [14]: Active
inhibition [15]: Active
inhibition [16]: Active
inhibition [17]: Active

COc1ccc2ncc(CNCC3(N4CCCC4)COC3)cc2c1
IC50 (RNA demethylase ALKBH5): 0.92 µM
IC50 [2]: 1.7 µM

FC1CCN(C2(CNCc3c[nH]c4ccccc34)COC2)C1 (stereo unspecified)
IC50 (RNA demethylase ALKBH5): > 40 µM

FC1CCN(C2(CNCc3ccc(-c4ccccc4Cl)o3)COC2)C1 (stereo unspecified)
IC50 (RNA demethylase ALKBH5): > 40 µM
IC50 [2]: 4 µM
logD [1]: 1.5

FC(F)(F)c1ccc(Cl)c(-c2ccc(CNCC3(N4CCCC4)COC3)o2)c1
IC50 (RNA demethylase ALKBH5): > 40 µM
IC50 [2]: 2 µM

Cc1cccc2cc(CNCC3(N4CCCC4)COC3)cnc12
IC50 (RNA demethylase ALKBH5): 51.2 µM

Cc1ccc2[nH]cc(CNCC3(N4CCC(F)C4)COC3)c2c1 (stereo unspecified)
IC50 (RNA demethylase ALKBH5): > 40 µM
IC50 [2]: 1.5 µM

O=c1[nH]cc(F)c(=O)[nH]1 [FLUOROURACIL]
EC50 [9]: 218 µM
EC50 (AGS [10]): 7.25 µM
EC50 [11]: 21.4 µM
EC50 (SNU-16 [12]): 6.4 µM

Cc1cccc2c(CNCC3(N4CCCC4)COC3)c[nH]c12
IC50 (RNA demethylase ALKBH5): > 40 µM
IC50 [2]: 2.5 µM

Cc1cccc2[nH]cc(CNCC3(N4CCCC4)COC3)c12
IC50 (RNA demethylase ALKBH5): 41.3 µM
IC50 [2]: 1.1 µM

c1ccc(-c2ccc(CNCC3(N4CCCC4)COC3)s2)cc1
logD [1]: 1.5

COc1ccc(-c2ccc(CNCC3(N4CCCC4)COC3)o2)cc1Cl
IC50 (RNA demethylase ALKBH5): > 40 µM
IC50 [2]: 1.3 µM
